MLL AF4-AF9 inh: MLL-AF4/AF9 protein interaction inhibition; AlphaScreen, biotin-AF4 peptide binding to FLAG-AF9; inhibition, % at 10 µM; P42568; hit rate 0.47% among 350,000;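 active = every replicate reaching a set inhibition limit, whatever the replicate mean, cut at about 25% in these data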;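 also: 0% = plate neutral control median and 100% = total signal loss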
Target sequence (P42568 whole entry, looked up): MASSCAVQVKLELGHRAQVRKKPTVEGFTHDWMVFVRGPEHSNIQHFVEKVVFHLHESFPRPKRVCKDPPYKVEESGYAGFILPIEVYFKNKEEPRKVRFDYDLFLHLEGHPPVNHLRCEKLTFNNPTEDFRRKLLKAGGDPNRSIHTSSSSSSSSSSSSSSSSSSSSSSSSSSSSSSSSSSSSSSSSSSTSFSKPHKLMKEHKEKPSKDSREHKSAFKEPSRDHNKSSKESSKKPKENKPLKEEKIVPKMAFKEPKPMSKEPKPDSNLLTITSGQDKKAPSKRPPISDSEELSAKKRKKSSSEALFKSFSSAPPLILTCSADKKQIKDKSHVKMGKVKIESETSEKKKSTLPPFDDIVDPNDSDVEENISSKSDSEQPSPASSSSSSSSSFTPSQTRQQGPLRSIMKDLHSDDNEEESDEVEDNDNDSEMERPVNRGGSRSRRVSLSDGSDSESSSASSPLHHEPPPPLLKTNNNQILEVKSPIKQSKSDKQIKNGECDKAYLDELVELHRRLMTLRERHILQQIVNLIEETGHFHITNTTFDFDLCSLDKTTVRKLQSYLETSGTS
RAD54 inh: RAD54 (human) branch migration inhibition; Q92698; RAD54 Holliday junction branch migration, FAM/BHQ fluorescence; AID 602329; inhibition, % at 10.4 µM; hit rate 0.14% among 360,000;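 active = mean normalized replicate activity at least 40 and at least half of replicates scoring 40 or more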;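 also: 0% = median of neutral control wells and 100% = median of positive control wells; inhibitors cause a drop in the FAM fluorescence signal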
S100A4 inh HTS: S100A4-myosin IIA interaction inhibition. S100A4/TAMRA-MyoIIA peptide fluorescence polarization. P26447. hit rate 0.14% among 360,000. inhibition, % at 10.7 µM;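 active = mean inhibition of at least 70% across replicates, with every replicate also reaching that level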
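Test system: S100A4 monomer protein. Medium: HEPES buffer with Ca2+, pH 7.2. Reagent: fluorescent myosin IIA peptide, 5 nM. Compound dosing: single-point compound testing. Timing: 5 min between mix addition and reading. Benchmarks: DMSO neutral and TFP positive wells.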
dFosB activator: mouse delta FosB homodimer activation. activation, % at 25 µM. hit rate 0.99% among 340,000. purified delta FosB, TAMRA-CDK5 oligo fluorescence polarization; percent of positive-control signal above neutral wells;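 active = mean activation above about 17%, with every replicate also reaching it, limit read from the data, passing the limit was not always enough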
RAD52 anneal inh: blocks human RAD52 DNA annealing. P43351. recombinant RAD52 DNA annealing, FRET fluorescence. inhibition, % at 18.7 µM. hit rate 0.46% among 360,000. AID 651710;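 active = every replicate showing at least 50% inhibition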
Active calls of the source: *; . = not tested or not shown; + = active, no number. Sampled rows, rich in hits. Any-hit rate of the full collection: about 1.5%.

SMILES	MLL AF4-AF9 inh	RAD54 inh	S100A4 inh HTS	dFosB activator	RAD52 anneal inh
CCOC(=O)c1cc(-c2ccccc2)sc1NC(=O)COC(=O)c1ccc(Cl)c(S(N)(=O)=O)c1	.	.	.	-2.9	.
O=C(C[C@@H]1C=C[C@H](NC(=O)Nc2ccc(C(F)(F)F)cc2)[C@@H](CO)O1)NCCN1CCCC1	-1.5	-4.7	-1.0	.	4.9
C[C@@H](NC(=O)C[C@H]1C=C[C@H](NC(=O)Nc2ccc3c(c2)OCO3)[C@H](CO)O1)c1ccccc1	-0.1	4.5	4.2	.	-13.5
CC=Cc1ccc2n(c1=O)C[C@H]1[C@H](CO)[C@@H](C(=O)Nc3ccccc3)N(CC3CC3)[C@@H]21 (mixture of isomers)	2.6	0.7	4.8	.	-2.1
CCC(=O)Nc1ccc2c(c1)OC[C@H](C)N(C(=O)CC1CC1)C[C@H](C)[C@H](OC)CN(C)C2=O	-3.7	-11.0	95.9*	.	4.6
CCN1CCN(CCNC(=O)c2ccc(/C=C3\Sc4ccccc4N(Cc4ccccc4F)C3=O)cc2)CC1	20.6	.	-1.4	-38.8	84.7*
COc1cc2[nH]c(=S)nc(NCc3cccc(Cl)c3)c2cc1OC	1.1	1.6	-0.6	-7.0	28.7
C[C@@H]1CN([C@H](C)CO)C(=O)c2cc(NC(=O)Cc3cn(C)c4ccccc34)ccc2O[C@@H]1CN(C)Cc1ccc(-c2ccccc2)cc1	-1.3	.	-22.0	.	36.7
C[C@@H]1CCCCO[C@@H](CN(C)CC2CCCCC2)[C@@H](C)CN([C@H](C)CO)C(=O)c2cc(NS(=O)(=O)c3cn(C)cn3)ccc2O1	-7.3	-7.4	132.6*	.	12.4
CN1CCN(C(=S)c2cn(Cc3ccc(F)cc3)c3ccccc23)CC1	31.0*	.	-0.5	-3.4	-13.3
O=C(N1CCCCC1)C1(S(=O)(=O)c2ccccc2)CC=CC1	44.0*	-6.9	4.0	1.8	-2.9
CCS(=O)(=O)N1CC(=O)N2[C@H](CO)[C@@H](c3ccc(C#CCC4CCCC4)cc3)[C@H]2C1	10.7	.	-21.8	.	-28.5
Oc1cc(-c2cccnc2)cc2cccnc12	25.5*	9.8	0.2	-1.1	-13.0
C[C@@H]1CN([C@@H](C)CO)C(=O)Cc2cc(NC(=O)NC3CCCCC3)ccc2O[C@H]1CN(C)Cc1ccc2c(c1)OCO2	6.8	-1.9	7.3	.	-6.2
CCNC(=O)Cn1cc(C(F)(F)F)cc(Cl)c1=O	-26.9	.	3.4	0.8	-0.3
COc1ccc(CC(=O)Nc2cccc(-c3ccc4nnc(C)n4n3)c2)cc1	1.6	.	-12.3	72.7*	-11.5
CS(=O)(=O)N1C[C@@H](O)COC[C@H]2O[C@@H](CC(=O)NCc3ccc(-c4ccccc4)cc3)CC[C@@H]21	16.8	19.3	5.6	.	58.7*
CC(=O)Nc1c(-c2ccccc2)nc2ncccn12	48.1*	-1.4	-9.6	-5.1	-8.2
COc1ccc2c3c(n(C)c2c1)[C@@H](CO)N(Cc1ccncc1)CC31CCN(C(=O)C2CCCC2)CC1	-1.6	.	2.5	.	-167.5
C[C@H](CO)N1C[C@H](C)[C@@H](CN(C)S(=O)(=O)c2cccs2)OCCCC[C@H](C)Oc2ccc(NS(C)(=O)=O)cc2C1=O	-6.9	-8.3	106.0*	.	17.2
Cc1csc(N=Nc2ccc(N(C)C)cc2)[n+]1[O-]	51.7*	.	-11.9	.	29.1
COCC#Cc1cnc2c(c1)C(=O)N([C@@H](C)CO)C[C@H](C)[C@H](CN(C)C(=O)Cc1ccncc1)O2	-1.0	-3.1	-3.9	.	-26.6
Cc1ccc(Nc2nc(NCCO)c3ccccc3n2)cc1C	18.3	22.1	-3.3	32.1*	26.6
CN(C)Cc1cc(OCc2ccccc2)cc(CN(C)C)c1O	1.2	3.8	-3.1	.	4.8
COc1ccccc1CN1[C@@H](CO)[C@@H]2c3ccccc3N(C(=O)c3cccnc3)C[C@@H]21	44.3*	-2.2	5.6	.	7.0
CCCNC(=O)N1CC2(CN(Cc3cccc(OC)c3)C2)c2c([nH]c3cc(OC)ccc23)[C@H]1CO	36.2*	.	10.5	.	0.7
COc1ccccc1C#Cc1cnc2c(c1)C(=O)N([C@H](C)CO)C[C@H](C)[C@@H](CN(C)C(=O)c1ccc3c(c1)OCO3)O2	0.7	-0.2	-2.3	.	-6.5

From PubChem
